This is a sample that favours compounds with a hit; in the whole collection about 2.2% have one here.
LMPTP inh: blocks human LMPTP phosphatase; P24666; recombinant LMPTP-A, OMFP fluorogenic substrate, fluorescence intensity; inhibition, % at 20 µM; actives 0.22% (n = 360,000);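 active = compounds that cut the enzyme signal by at least half of the control window in the single-dose screen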
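Test system: LMPTP-A phosphatase enzyme; input: 0.625 nM LMPTP-A final; reagent: OMFP substrate, 400 µM final; compound dosing: 20 µM single dose, 3% DMSO; incubation: 50 min dark incubation at room temperature; measured by: endpoint fluorescence intensity from OMFP dephosphorylation; measure: % inhibition relative to no-enzyme and uninhibited control wells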
STEP block: inhibitors of human striatal-enriched phosphatase STEP; P54829; recombinant STEP, OMFP fluorogenic substrate, fluorescence; inhibition, % at 20 µM; actives 0.25% (n = 360,000);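 active = inhibition at 20 µM, scaled per plate between control wells, above about 37%, limit read from the data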
Target sequence (P54829 whole entry, looked up): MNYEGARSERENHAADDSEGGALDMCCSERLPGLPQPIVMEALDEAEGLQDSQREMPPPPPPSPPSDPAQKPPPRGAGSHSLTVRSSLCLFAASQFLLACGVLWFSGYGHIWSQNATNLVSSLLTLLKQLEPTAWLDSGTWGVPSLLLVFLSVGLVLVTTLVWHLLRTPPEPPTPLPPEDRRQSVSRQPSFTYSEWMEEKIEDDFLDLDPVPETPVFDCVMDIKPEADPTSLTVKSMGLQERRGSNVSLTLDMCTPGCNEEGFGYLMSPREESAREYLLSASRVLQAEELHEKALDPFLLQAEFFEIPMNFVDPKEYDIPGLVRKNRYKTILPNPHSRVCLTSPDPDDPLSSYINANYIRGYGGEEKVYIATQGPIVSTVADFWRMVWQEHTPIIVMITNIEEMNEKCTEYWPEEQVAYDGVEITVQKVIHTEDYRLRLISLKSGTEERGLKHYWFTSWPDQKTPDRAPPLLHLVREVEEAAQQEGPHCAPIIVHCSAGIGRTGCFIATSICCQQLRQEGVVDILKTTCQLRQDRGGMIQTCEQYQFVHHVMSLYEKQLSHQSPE
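material = STEP tyrosine phosphatase | reagent = fluorogenic phosphatase substrate OMFP at 25 µM final | doses = single compound dose of 20 µM, 1% DMSO final | schedule = 20 min reaction, room temperature, in the dark | measured by = fluorescence, 480/540 nm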
DNMT1 block: DNMT1 (human) enzyme inhibition | DNMT1 molecular beacon, Hinp1I cleavage, fluorescence | inhibition (reported as % activation of signal), % at 10 µM | actives 0.83% (n = 360,000) | AID 588458; in the data active = inhibition above about 50%
Scp1 inh: Scp-1 (human) phosphatase inhibition | Recombinant Scp1, phosphopeptide, malachite green phosphate absorbance | inhibition, % at 20 µM | Q9GZU7 | AID 493091 | actives 0.88% (n = 340,000);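 active = inhibition above about 50% at 20 µM, limit read from the data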
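System: truncated SCP-1 phosphatase (76-261aa); medium: Tris acetate buffer pH 5.5 with MgCl2 and Tween-20; incubation: 45 min room-temperature reaction, 5 min colour, 30 min stabiliser; compound: single 20 µM dose, 1% DMSO; reagent: Phosphorylated 17-residue peptide substrate; read-out: % inhibition at 20 µM; technique: colorimetric free-phosphate detection, absorbance 630 nm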
SUMO1-SIM PPI: SUMO1-SIM interaction modulation | inhibition, % at 20 µM | SUMO1 binding to a labelled peptide, TR-FRET, 1 h | actives 0.33% (n = 360,000) | P63165 | AID 602429; in the data active = inhibition above about 37%
GRK2 aptamer HTS: inhibitors of human GRK2 displacing RNA aptamer | P25098 | bead flow cytometry, FAM-aptamer displacement from GRK2 | inhibition of aptamer binding, % at 10 µM | actives 0.59% (n = 330,000) | AID 488847;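 active = inhibition of aptamer binding above 40%, roughly 3 SD of noise, on plates passing a quality check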;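 note: median bead fluorescence of bound FAM aptamer so fluorescent compounds give negative values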
DNMT1 inh conf: confirmation of human DNMT1 inhibitors. inhibition, % at 10 µM. AID 602385. DNMT1 molecular beacon HinP1I cleavage, fluorescence. shares compounds with DNMT1 block. actives 8% (n = 2,300);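 active = average inhibition of at least 30% in the single-concentration confirmation test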
Beacon interf: beacon fluorescence artifact counter-screen; shares compounds with DNMT1 block; DNMT1 molecular beacon spectral interference counterscreen, fluorescence 485/520; activation (fluorescence interference), % at 10 µM; actives 1% (n = 2,300);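 active = activation of at least 30% at 10 µM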;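 note: DNMT1 catalytic domain with a HinP1I cleavage step and a FAM/dabcyl DNA beacon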
Each line names hits and unclear results; the compound was inactive in the other large screens (follow-up assays come after a bar, where shown).

Cc1ccc(CN2C(=O)CCC2C(=O)NCc2ccc3c(c2)OCO3)cc1 (stereo not drawn)	DNMT1 block 91 | DNMT1 inh conf inactive | Beacon interf inactive
CC1=NN(c2ccccc2)C(=O)C1(C)C	none
COCCNC(=S)N/N=C(\C)c1ccc(OC)cc1	none
Cc1ccc(S(=O)(=O)CCC(=O)NCc2ccccc2)cc1	none
O=C(O)CN1C(=O)/C(=C\c2ccccc2OCc2ccc(Cl)cc2)SC1=S	none
O=C(NN=Cc1ccc(O)c(O)c1)c1ccccc1	none (no result: Scp1 inh, GRK2 aptamer HTS)
CCc1ccc2c(c1)c1nc(C)sc1n2CC	DNMT1 block 51 | DNMT1 inh conf inactive | Beacon interf inactive
O=[N+]([O-])c1ccc(F)cc1OCc1cccc(S(=O)(=O)N2CCOCC2)c1	DNMT1 block 81.7 | DNMT1 inh conf inactive | Beacon interf inactive
Cn1nccc1-c1ccc(C(=O)NCc2ccc(Cl)cc2)c2occc12	none (no result: Scp1 inh, GRK2 aptamer HTS)
C=C(C)[C@@H]1CC[C@]2(C(=O)O)CC[C@]3(C)[C@H](CC[C@@H]4[C@@]5(C)CC[C@H](O)C(C)(C)[C@@H]5CC[C@]43C)[C@@H]12	DNMT1 block 53 | DNMT1 inh conf inactive | Beacon interf inactive
Cc1ccc(CN2C(=O)CCC2C(=O)NCc2ccc(F)cc2)cc1 (stereo not drawn)	none
N#C/C(=C\c1cc(Br)ccc1F)C(=O)NC1CC1	none
Cc1ccc2c(NCc3ccco3)nc(NC(C)C)nc2c1	none (no result: STEP block, DNMT1 block, Scp1 inh, GRK2 aptamer HTS)
Cc1nnc(NC(=O)CSc2ccc(-c3ccco3)nn2)s1	DNMT1 block 52.6 | DNMT1 inh conf inactive | Beacon interf inactive
Nc1nnc(SCC(=O)Nc2cccc(S(N)(=O)=O)c2)s1	DNMT1 block 91.7 | DNMT1 inh conf inactive | Beacon interf inactive
O=C(CSc1nc2ccccc2c(=O)n1-c1ccccc1)N1CCc2ccccc21	DNMT1 block 53 | DNMT1 inh conf inactive | Beacon interf inactive
CC1=C(C(=O)N(C(C)C)C(C)C)CC(CC(=O)NCCN2CCOCC2)C(=O)N1Cc1ccc(F)cc1 (stereo not drawn)	none (no result: Scp1 inh, GRK2 aptamer HTS)
CCOc1cc(C#N)ccc1OCC(=O)NNC(=O)CC1CCS(=O)(=O)C1 (stereo not drawn)	DNMT1 block 76.7 (no result: GRK2 aptamer HTS) | DNMT1 inh conf inactive | Beacon interf inactive
COc1cccc(CN(CC(=O)NCc2ccco2)C(=O)CNS(=O)(=O)c2ccccc2)c1	DNMT1 block 57 | DNMT1 inh conf inactive | Beacon interf inactive
O=C1Nc2ccc3c(c2C1=Cc1cc2c(cc1Br)OCO2)OCO3	DNMT1 block 67 (no result: GRK2 aptamer HTS) | DNMT1 inh conf inactive | Beacon interf inactive
O=C(Cc1cccs1)N=Nc1c(O)[nH]c2ccccc12	none
Cc1cc(=O)oc2c3c(cc(OCC(=O)NC(Cc4ccc(Cl)cc4)C(=O)O)c12)OC(C)(C)CC3 (stereo not drawn)	DNMT1 block 98 | DNMT1 inh conf inactive | Beacon interf inactive
O=C(Cc1ccc(Cl)cc1)Nc1ccc(NC(=O)c2ccccc2)cc1	DNMT1 block 56 | DNMT1 inh conf inactive | Beacon interf inactive
COC(=O)c1cc(Br)c(=O)n(CCN2CCOCC2)c1	none
O=C(O)c1cccc(S(=O)(=O)Nc2ccc([N+](=O)[O-])cc2O)c1	none
Cc1nc(C)c(C(=O)Nc2ncc([N+](=O)[O-])s2)o1	DNMT1 block 69.2 | DNMT1 inh conf inactive | Beacon interf inactive
O=C(Cc1ccccc1)Nc1ccc(N2CCCC2)cc1	DNMT1 block 94 | DNMT1 inh conf inactive | Beacon interf inactive

Screening data as filed in PubChem.
